# A selection: hits, their analogues and other compounds. The true share with any hit is near 3%.
# Hep lipid drop: modulators of hepatic lipid droplet formation; 0.4% of 240,000 active; inhibition, % at 6.5 µM; AML12 mouse hepatocytes, oleate lipid droplets, BODIPY imaging; AID 1656;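 active = lipid droplet intensity inhibited by at least 50%, with more than 500 cells counted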
#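 System: AML12 hepatocytes (mouse). Probe or stimulus: oleic acid at 100 µM to induce lipid droplet formation. Times: overnight treatment with compound plus oleate. Detection: Image-based BODIPY and DAPI two-channel analysis. Evaluation: percent inhibition of filter-corrected integrated lipid droplet intensity per well.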
# aDG glyco act: alpha-DG glycosylation activation; Pro5-aDG cells, alpha-DG glycosylation AlphaScreen (IIH6); 0% Pro5, 100% B10-LARGE cell signal; activation, % at 10 µM; 0.22% of 360,000 active; AID 624168;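 active = activation of at least 8% versus controls, or a plate z-score of at least 8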;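 also: Pro5 are CHO cells carrying HIG-tagged alpha-DG that lacks glycosylation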
# GASC-1 inh: blocks human GASC-1 demethylase activity. Q9H3R0. GST-JMJD2C(1-420) H3K9me3 demethylation, DELFIA europium. inhibition, % at 2.35 µM. 0.069% of 330,000 active. AID 2099;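 active = more than half of a compound's replicate wells show inhibition beyond 50%, single wells judged on their own value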;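 also: signal counts dimethyl H3K9 product captured on neutravidin plate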
# GC-B act: GC-B (human) receptor activation; P20594; HEK293-GC-B cells, CNP EC30, cGMP TR-FRET; 0% at EC30 CNP, 100% saturating CNP; activation, % at 10 µM; 0.11% of 370,000 active; AID 1920062;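 active = activation at 10 µM reaching about 35% in either raw or pattern-adjusted values, limit read from the data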
# Target sequence (P20594 whole entry, looked up): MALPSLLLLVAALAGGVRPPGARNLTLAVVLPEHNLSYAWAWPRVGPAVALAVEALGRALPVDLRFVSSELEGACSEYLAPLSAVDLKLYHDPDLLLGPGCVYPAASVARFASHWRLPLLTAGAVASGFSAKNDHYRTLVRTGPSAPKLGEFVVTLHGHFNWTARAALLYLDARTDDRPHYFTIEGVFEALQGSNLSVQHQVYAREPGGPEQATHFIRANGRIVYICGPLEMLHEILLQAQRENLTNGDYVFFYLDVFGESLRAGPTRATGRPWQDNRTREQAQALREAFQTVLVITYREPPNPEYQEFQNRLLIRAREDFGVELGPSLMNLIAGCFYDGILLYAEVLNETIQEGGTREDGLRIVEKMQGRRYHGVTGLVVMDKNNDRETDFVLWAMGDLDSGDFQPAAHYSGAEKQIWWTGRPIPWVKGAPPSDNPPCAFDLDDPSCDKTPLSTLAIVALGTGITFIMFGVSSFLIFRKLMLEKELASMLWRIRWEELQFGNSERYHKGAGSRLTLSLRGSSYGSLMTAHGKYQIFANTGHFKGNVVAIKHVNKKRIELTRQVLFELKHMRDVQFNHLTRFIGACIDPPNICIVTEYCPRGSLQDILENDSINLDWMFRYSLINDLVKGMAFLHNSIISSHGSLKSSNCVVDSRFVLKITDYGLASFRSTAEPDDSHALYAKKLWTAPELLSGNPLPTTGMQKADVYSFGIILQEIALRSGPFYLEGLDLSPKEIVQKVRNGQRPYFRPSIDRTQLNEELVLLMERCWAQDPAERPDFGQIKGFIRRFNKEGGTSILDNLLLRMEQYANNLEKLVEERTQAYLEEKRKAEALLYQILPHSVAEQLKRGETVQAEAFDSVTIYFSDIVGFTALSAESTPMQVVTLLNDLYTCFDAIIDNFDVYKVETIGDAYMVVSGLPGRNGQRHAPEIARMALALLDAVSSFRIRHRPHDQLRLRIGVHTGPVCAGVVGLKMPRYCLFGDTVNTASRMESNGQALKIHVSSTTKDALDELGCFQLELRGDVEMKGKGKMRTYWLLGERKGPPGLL
# GRIN3A LBD mod: NR3A (human) ligand-binding domain modulation. Tm shift relative to glycine control, % at 25 µM. NR3A LBD differential scanning fluorimetry, Tm shift; 0% = protein alone, 100% = glycine-bound protein. 2.5% of 340,000 active;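 active = melting temperature shift of at least 10% of the positive control shift, at one fixed dose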
# NPR1 activator: GC-A (human) enzyme activation; activation, % at 10 µM; AID 1671463; P16066; HEK293 GC-A cells, cGMP TR-FRET, EC30 ANP; 0% at EC30 ANP, 100% saturating ANP; 0.14% of 370,000 active; in the data active = activation above about 40%
# A number is an active result; – = inactive; · = not tested or not shown.
SMILES,Hep lipid drop,aDG glyco act,GASC-1 inh,GC-B act,GRIN3A LBD mod,NPR1 activator
C[C@H](CO)N1C[C@H](C)[C@@H](CN(C)S(=O)(=O)c2ccccc2)Oc2ccc(NC(=O)Nc3ccc(C(F)(F)F)cc3)cc2C1=O,·,–,–,–,23,–
COc1ccc(CNC(=O)CN2C(=O)COc3ccc(S(=O)(=O)N4CCOCC4)cc32)cc1,–,–,–,–,–,–
Cc1ccc(NC(=S)Nc2ccc3cn[nH]c3c2)cc1C,–,–,–,–,–,–
Cc1ccc(NC2=C(NCCO)C(=O)c3ccccc3C2=O)cc1,59,–,–,–,–,–
CC(=O)Nc1nc(-c2ccc(-c3ccccc3)cc2)cs1,·,–,·,–,·,–
COc1ccc(-c2ccnc(SCC(=O)c3ccc(Br)cc3)n2)cc1,–,–,–,–,26,–
O=C(Nc1ccccc1)c1cc(S(=O)(=O)N2CCOCC2)cs1,–,–,–,–,–,–
Cc1cccc(CCNS(=O)(=O)c2ccc3c(c2)CCN3C(=O)CCC(=O)O)c1,–,–,–,·,–,·
O=C(CN1C(=O)CCSc2ccccc21)Nc1ccc(Cl)cc1,·,·,·,–,·,–
CCc1ccccc1NC(=O)NC1CCCCC1,–,–,–,–,–,–
CCn1c2ccccc2c2cc(C=Nn3c(-c4ccccn4)n[nH]c3=S)ccc21,·,·,·,–,·,–
COCCn1c(-c2ccc(-c3ccccc3Cl)o2)nc2c1c(=O)[nH]c(=O)n2CC(C)C,·,–,–,36,–,–
NS(=O)(=O)c1ccc(CCNc2nc3c(-c4cccc(F)c4)nnn3c3ccccc23)cc1,–,–,–,–,15,–
Oc1ccccc1C=Nn1c(-c2ccccc2F)n[nH]c1=S,·,·,·,–,·,–
Nc1nnc(SCCOc2cccc(Br)c2)s1,·,–,–,–,13,–
N/C(=N\OC(=O)c1cccc(Br)c1)c1ccc([N+](=O)[O-])cc1,–,–,–,–,13.7,–
CN(Cc1c(C(=O)N/N=C/c2cccs2)nnn1-c1nonc1N)c1ccccc1,–,–,–,–,16.2,–
Cc1ccc(OCCOc2ccc(Cl)cc2Cl)c(Br)n1,·,·,·,–,·,–
COc1ccc(/C=C2/SC(=S)N(Cc3ccccc3)C2=O)cc1O,–,–,–,–,19.5,–
CCCCOc1cccc(-c2cc(C(=O)NNC(=S)NCC)c3ccccc3n2)c1,–,–,–,–,11,–
Fc1c(F)c(C(F)(F)F)c(F)c(F)c1N/N=C\c1cccs1,–,–,–,–,22,–
O=C(NCc1cccc(Cl)c1)c1ccc(S(=O)(=O)Nc2cccc(C(F)(F)F)c2)cc1,–,–,–,–,28,–
Cc1c(C(=O)N/N=C/c2cccs2)nnn1-c1nonc1N,–,–,–,–,10.3,–
O=C(Nc1ccccc1)c1ccc(-c2ccccc2)s1,–,–,–,–,14,–
O=C(OCC#CCSc1nnc(-c2ccccc2Cl)o1)c1ccc(F)cc1,·,·,·,–,·,–
SMILES,Hep lipid drop,aDG glyco act,GASC-1 inh,GC-B act,GRIN3A LBD mod,NPR1 activator
COc1ccc2ccccc2c1/C=N/NC(=O)c1ccccc1F,–,–,–,–,–,–
COc1ccc(/C=N/Nc2nc(Nc3ccccc3)nc(N3CCCC3)n2)cc1,–,–,–,–,–,–
COc1cc(/C=C2\SC(=Nc3ccc(O)cc3)NC2=O)cc(OC)c1OC,–,·,–,–,–,–
O=C(Nc1ccccc1)Nc1cccc(Cl)c1Cl,–,–,–,–,–,–
CCCN1C(=O)/C(=C/c2nc3ccccc3c(=O)[nH]2)c2cc(C)ccc21,–,–,–,–,–,–
COc1ccc(OC)c(N(CC(=O)Nc2ccccc2C(=O)NCc2ccco2)S(C)(=O)=O)c1,–,–,–,–,12.7,–
Cc1ccc(NC(=O)CN(C)C(=O)c2cccnc2Nc2cccc(C(F)(F)F)c2)cc1,–,–,–,–,16.2,–
O=C(NNC(=O)c1ccc(NC(=O)C2CC2)cc1)c1ccc(F)cc1,–,–,–,–,–,–
CC(C)COP(=O)(OCC(C)C)C(Nc1ccccc1)c1ccc2c(c1)OCO2 (stereo unspecified),·,–,–,–,–,–
Cc1cc(NCc2ccccc2)n2ncc(-c3ccccc3)c2n1,–,–,–,–,–,–
O=[N+]([O-])c1cccc(OC[C@@H](O)CN2CCC(C(O)(c3ccccc3)c3ccccc3)CC2)c1,·,·,·,–,·,–
CCN(CC)CCCNC(=O)c1cc2c(-c3cccc(OC)c3)nn(C)c2s1,–,–,–,–,10.6,–
CCCCC(=O)N=c1sc2cc([N+](=O)[O-])ccc2n1C,–,–,–,–,–,–
CCCCCC(=O)NC1CCCCN(C)C1=O (stereo unspecified),·,·,·,–,·,–
O=C(CCl)Nc1ccccc1Sc1ccc(Cl)cc1,–,–,–,–,–,45.1
COc1ccc(OC)c(NC(=O)Nc2ccc3[nH]ccc3c2)c1,·,–,–,–,10.6,–
C=CCn1c(=NC(=O)c2ccc(S(=O)(=O)N3CCCc4ccccc43)cc2)sc2cc(S(N)(=O)=O)ccc21,–,–,–,–,13,–
N#C/C(C(=O)Nc1ccc(Cl)cc1)=C(/S)Nc1ccccc1,–,–,–,–,32,58
O=C(Nc1cc(S(=O)(=O)N2CCOCC2)ccc1N1CCCC1)c1cc2c(s1)CCCC2,·,·,·,–,·,–
COc1ccc(S(=O)(=O)N(C)C[C@H]2Oc3c(NC(=O)Nc4ccc(C(F)(F)F)cc4)cccc3C(=O)N([C@H](C)CO)C[C@@H]2C)cc1,·,–,–,·,11,·
O=S(=O)(c1ccc(F)cc1F)N1CCN(CCO)CC1,·,–,·,–,12.6,–
O=C(O)c1ccccc1-c1ccc(/C=c2\sc3nc4cc(Br)cnc4n3c2=O)o1,·,–,–,·,15.8,·
COc1cccc(NC(=O)CC(=O)c2ccc([N+](=O)[O-])cc2)c1,–,–,–,–,17,–
O=C(NCc1ccco1)C1CCCN(S(=O)(=O)c2ccc(F)cc2)C1 (stereo unspecified),·,·,·,–,·,–
NC(=O)c1ccc(NC(=O)c2cnc3ccccc3n2)cc1,–,–,–,–,16,–
Cn1c(=O)c2ccccc2n(C)c1=O,·,·,·,–,·,–
CC(C)(C)NC(=O)/C=C/c1cccc(C(F)(F)F)c1,–,–,–,–,–,–
O=S(=O)(c1ccc(F)cc1)N1CCN(S(=O)(=O)c2cc(F)ccc2F)CC1,–,–,–,–,–,–
CC1CCCCN1C(=O)CSc1nnc2c(n1)[nH]c1ccccc12 (stereo unspecified),–,–,–,–,–,–
